Most compounds without a hit are left out; they make up all but 2.6% or so of the library.
SIAE inh – human SIAE inhibitors, primary screen, biochemical, fluorescence polarization, FP-Rh probe, 1536-well HTS | SIAE FP-Rh probe binding | 370,000 tested, 0.69% active | Sialate O-acetylesterase (Homo sapiens), Q9HAT2 | inhibition, % at 9.66 µM;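 active means inhibition above a cutoff: mean of compounds within the control limits plus 3 SD of those, cut at about 17% in these data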;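 further: 0% = plate median of compound wells and 100% = probe without SIAE protein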
Target sequence (Q9HAT2 whole entry, looked up): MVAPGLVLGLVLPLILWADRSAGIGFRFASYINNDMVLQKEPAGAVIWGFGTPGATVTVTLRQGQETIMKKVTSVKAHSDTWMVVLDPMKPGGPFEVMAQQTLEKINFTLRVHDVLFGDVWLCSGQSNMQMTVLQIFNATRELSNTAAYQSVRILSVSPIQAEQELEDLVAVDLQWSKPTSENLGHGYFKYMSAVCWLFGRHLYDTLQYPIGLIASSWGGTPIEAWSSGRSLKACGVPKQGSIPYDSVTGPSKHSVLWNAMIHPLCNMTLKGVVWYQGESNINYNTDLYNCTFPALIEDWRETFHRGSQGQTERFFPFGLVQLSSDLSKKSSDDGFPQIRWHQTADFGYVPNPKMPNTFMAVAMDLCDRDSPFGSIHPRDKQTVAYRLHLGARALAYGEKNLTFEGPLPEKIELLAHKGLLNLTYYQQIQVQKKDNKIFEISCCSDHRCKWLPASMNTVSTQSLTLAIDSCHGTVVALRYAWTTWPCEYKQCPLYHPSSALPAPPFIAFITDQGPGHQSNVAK
TCR CD3 inh – inhibitors of human TCR-CD3 interaction, primary screen, biochemical, fluorescence, TAMRA-labeled TCR probe; T-cell receptor (TCR); inhibition, % at 9.4 µM; 360,000 tested, 0.37% active; AID 651800, 2012; in the data active means inhibition above about 19%;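 further: recombinant mutant TCR 2C K166C tagged with TAMRA read by polarization; 0% = receptor in buffer alone and 100% = receptor with positive control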
ABHD4 inh – ABHD4 inhibitors, primary screen, biochemical, fluorescence polarization, mouse | (Lyso)-N-acylphosphatidylethanolamine lipase (Mus musculus), Q8VD66 | purified mABHD4, FP-Rh probe fluorescence polarization | inhibition, % at 8.92 µM | 370,000 tested, 0.54% active;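 active means inhibition exceeding the mean over every tested compound plus 3 SD, cut at about 30% in these data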;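 further: 0% = plate median of compound wells and 100% = S159A mutant with DMSO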
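assay system = mABHD4 protein | compound dosing = single nominal dose of 8.92 µM, 0.89% DMSO final | read-out basis = percent inhibition of probe binding, normalized to plate controls | schedule = Enzyme–compound pre-incubation 45 min, then probe 60 min, both 25 °C | detection = fluorescence polarization, excitation 525 nm, emission 598 nm, BODIPY TMR filters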
PRMT1 inh – PRMT1 methyltransferase inhibitors, primary screen, biochemical, fluorescence polarization. AID 652257, 2013. inhibition, % at 2.79 µM. recombinant PRMT1, activity-based probe fluorescence polarization. 370,000 tested, 1.3% active;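 active means inhibition above about 21% made by adding two undisclosed values, limit read from the data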
HTRA1 inh – HTRA1 serine protease inhibitors, primary screen, biochemical, fluorescence polarization, HTS. Q92743. recombinant HTRA1, FP-rhodamine activity-based probe. inhibition, % at 5.96 µM. 340,000 tested, 0.5% active; in the data active means inhibition above about 36%;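 further: 0% = enzyme with DMSO and 100% = wells lacking enzyme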
PRMT1 confirm – PRMT1 methyltransferase inhibitors, confirmation, biochemical, fluorescence polarization, triplicate; shares compounds with PRMT1 inh; recombinant His-PRMT1, activity-based probe fluorescence polarization; inhibition, % at 2.79 µM; 3,300 tested, 42% active; AID 687036, 2013;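 active means mean inhibition across replicates above the hit cutoff derived for the earlier primary screen, cut at about 22% in these data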
Numbers without * were called inactive; . = not tested or not shown.

SMILES	SIAE inh	TCR CD3 inh	ABHD4 inh	PRMT1 inh	HTRA1 inh	PRMT1 confirm
COc1cc(/C=N/NC(=O)CSc2cc(C)c(Br)cc2C)ccc1O	10	4	-4	1	-16	.
COCCN(C)Cc1nc(C(c2ccccc2)c2ccccc2)no1	-2	3	0	-2	4	.
CC(=O)Nc1ccc(Sc2ncnc3scc(-c4ccccc4)c23)cc1	0	4	-9	35*	-15	37*
Cc1ccc(C(=O)/C=C\C(=O)c2ccc(C)cc2)cc1	0	0	1	40*	-1	57*
O=C1CCCCC(=O)[C@H](O)C[C@H](c2ccccc2)O1	-1	-2	5	3	.	.
COc1ccc(NC(=O)Nc2cccc3c2O[C@H](CN(C)C(=O)Nc2c(C)noc2C)[C@@H](C)CN([C@H](C)CO)C3=O)cc1	4	9	3	0	9	.
COc1cc(C2NC(=O)N(C)C(C)=C2C(=O)OCc2ccccc2)cc(Br)c1O (stereo unspecified)	4	-1	-5	-2	4	.
Cc1c(N2C(=O)/C(=C\C3CC=CCC3)SC2=S)c(=O)n(-c2ccccc2)n1C (stereo unspecified)	-2	-2	10	43*	-3	25*
Cc1c(-n2c(O)c(C3=c4ccccc4=NC3=O)sc2=S)c(=O)n(-c2ccccc2)n1C	-2	7	7	-1	7	.
COc1cc(NC(=O)c2ccccc2)c(C)cc1NC(=O)CSc1nnc(COc2ccccc2)n1Cc1ccco1	-2	.	-5	-4	.	.
CC1N(C(=O)N(C)C)CCN1S(=O)(=O)c1ccccc1 (stereo unspecified)	3	7	7	-4	4	.
N#C/C(=C/c1ccc(N2CCOCC2)o1)c1nc2ccccc2[nH]1	5	9	15	38*	1	-55
CCOc1ccccc1NC(=O)C(=O)CC(=O)c1cccc(OC)c1	-7	1	9	6	6	.
O=C(CSC1=NCCS1)NC(c1ccccc1)c1ccccc1	-3	2	10	58*	-3	66*
O=C(N[C@H](Cc1ccccc1)C(=O)NCc1ccco1)[C@H]1O[C@@H](n2ccc(=O)[nH]c2=O)[C@H](O)[C@@H]1O	-1	12	6	0	.	.
Cc1c(N2C(=O)/C(=C/C3CC=CCC3)SC2=S)c(=O)n(-c2ccccc2)n1C (stereo unspecified)	0	-2	6	39*	.	26*
CCCCCCCCN1C(=O)[C@@H](CC(=O)NCCCCc2ccccc2)C[C@@]2(C(=O)OC)C1=C[C@H](C(C)(C)C)O[C@@H]2C	4	-5	3	1	.	.
N#Cc1c(-c2ccco2)nc(SCC(=O)Nc2cccc(Cl)c2)[nH]c1=O	-28	14	-23	46*	-48	11
Cc1c(O)ccc2c(O)c(NC(=O)c3ccc4c(c3)CCC(C)(C)O4)c(=O)oc12	1	5	-2	5	1	.
N#CC1C(=O)c2ccccc2C1c1ccccc1 (stereo unspecified)	-1	-1	15	45*	-2	14
O=C(CN1C(=O)CC(c2ccco2)Sc2ccccc21)NCc1ccc2c(c1)OCO2 (stereo unspecified)	.	.	.	.	3	.
COc1ccc(N2C(=O)CC(NCc3ccc(F)cc3)C2=O)cc1 (stereo unspecified)	-3	2	5	66*	4	2
CCS(=O)(=O)c1ncc(Cl)c(C(=O)Nc2ccc(S(=O)(=O)N3CCC(C)CC3)cc2)n1	-4	0	-13	31*	-84	14
C/C(=N\NC(=O)COc1ccccc1-c1ccccc1)c1ccccn1	2	-6	-12	-5	-5	.
CCN(CC)C1CC(=O)N(c2cccc(Cl)c2)C1=O (stereo unspecified)	4	0	3	34*	-13	29*
SMILES	SIAE inh	TCR CD3 inh	ABHD4 inh	PRMT1 inh	HTRA1 inh	PRMT1 confirm
O=C(O)CCCC(=O)N1CCOCCOCCOCCOCC1	-14	3	-9	3	1	.
Cc1ccc(S(=O)(=O)C/N=C(/NC(=S)N(c2ccccc2)c2ccccc2)c2ccccc2)cc1	-6	-2	11	28*	2	27*
CCOC(=O)C1=C(COC(=O)c2ccc3ccccc3c2O)NC(=O)NC1C (stereo unspecified)	-13	-1	-17	18	-38	.
COCCNc1nc(NCCNC(C)=O)c2sc(-c3ccccc3)cc2n1	4	-5	3	-8	.	.
Cn1c(N)c(C(=O)CSc2nc3ccccc3[nH]2)c(=O)n(C)c1=O	-1	3	6	28*	-5	1
Cc1ccc(CN(Cc2cc3cc4c(cc3[nH]c2=O)OCCO4)Cc2nnnn2Cc2ccco2)cc1	6	3	7	43*	1	13
Cc1ccccc1C(=O)NNC(=S)NC(=O)COc1ccccc1	7	-10	-8	44*	1	9
Oc1ccc(Nc2ccnc3cc(Cl)ccc23)cc1	2	-3	-2	1	10	.
CCc1ccc(NC(=O)C(C)Sc2nc(-c3ccco3)c(C#N)c(=O)[nH]2)cc1 (stereo unspecified)	-13	-3	-14	26*	-41	38*
O=CN1CCc2scc[n+]2-c2ccccc21	-3	4	4	41*	1	30*
O=C(CSc1nc2c(c(C(F)(F)F)n1)CCc1ccccc1-2)NCc1ccco1	-10	-9	-11	26*	-11	3
O=S(=O)(CCSc1ccccn1)c1nc2ccccc2s1	-1	-1	-5	26*	-10	13
CCOc1cc2c3c(c1)C1(Nc4ccccc4S1)C(=O)N3C(C)(C)CC2C (stereo unspecified)	2	7	-5	78*	6	8
COC(=O)c1c(C)[nH]c(C)c1C(C)=O	2	6	-3	-10	6	.
COc1ccc(OC)c2cc3ccccc3cc12	4	1	23	29*	33	70*
O=C(C1COc2ccccc2O1)N1CCN(c2ccc([N+](=O)[O-])cc2)CC1 (stereo unspecified)	5	7	-4	4	-10	.
COc1ccc(S(=O)(=O)Nc2ccc3c(c2)C(=O)N([C@H](C)CO)C[C@H](C)[C@@H](CN(C)S(=O)(=O)c2c(C)noc2C)O3)cc1	-2	4	5	1	-4	.
O=C(NCc1ccncc1)c1cccc(S(=O)(=O)Nc2ccc(SC(F)F)cc2)c1	-11	2	-6	64*	-5	56*
NC(=S)NN=Cc1nccc2ccccc12	-2	-5	29	-3	21	.
COc1cc2cccc(OC)c(=O)c2c(O)c1OC	-1	-12	3	2	11	.
CC(/C=C/C(=O)c1ccc(C)cc1)=C\c1ccccc1	-2	-6	-5	15	-26	.
Nc1c(N)c2ccccc2oc1=O	13	-2	11	5	-8	.
O=C1CC(N2CCCN(C3CC(=O)N(c4ccc(F)cc4)C3=O)CC2)C(=O)N1c1ccc(F)cc1 (stereo unspecified)	-1	2	-3	78*	-4	6

Source: PubChem
